Sampled rows, rich in hits. Any-hit rate of the full collection: about 3.9%.
HTR2A ag: agonists of mouse serotonin 5-HT2A receptor (HTR2A); P35363; CHO-K1 mHTR2A beta-arrestin complementation, luminescence; percent of 30 µM serotonin response; activation, % at 7.6 µM; 360,000 tested, 0.66% active;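 active means activation above a run cutoff, the mean activation of all tested compounds plus 3 SD, cut at about 14% in these data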;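 further: 0% = plate median of compound wells and 100% = 30 µM serotonin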
Target sequence (P35363 whole entry, looked up): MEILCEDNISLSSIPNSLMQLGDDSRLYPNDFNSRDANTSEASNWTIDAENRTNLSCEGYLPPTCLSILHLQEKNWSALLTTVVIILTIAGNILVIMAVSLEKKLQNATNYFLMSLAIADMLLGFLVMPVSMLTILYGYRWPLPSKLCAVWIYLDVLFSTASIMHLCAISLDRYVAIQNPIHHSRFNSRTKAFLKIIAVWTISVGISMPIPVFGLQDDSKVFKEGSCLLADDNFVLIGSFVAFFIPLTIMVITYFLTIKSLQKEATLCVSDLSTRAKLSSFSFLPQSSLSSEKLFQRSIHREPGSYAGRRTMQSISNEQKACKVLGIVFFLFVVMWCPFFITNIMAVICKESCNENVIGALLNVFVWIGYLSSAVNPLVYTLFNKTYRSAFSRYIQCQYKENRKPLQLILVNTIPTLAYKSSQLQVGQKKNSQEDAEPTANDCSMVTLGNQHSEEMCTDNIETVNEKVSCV
TAAR1 antagonist: antagonists of human TAAR1. inhibition, % at 3 µM. 360,000 tested, 1.5% active. Q96RJ0. CHO RD-HGA16 TAAR1, Fluo-8 calcium fluorescence, antagonist;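 active means inhibition above a per-plate cutoff, the mean inhibition of test compounds on that plate plus 3 SD, cut at about 49% in these data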;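 further: 0% = DMSO plus EC80 beta-PEA response and 100% = DMSO alone without agonist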
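System: CHO RD-HGA16 cells bearing hTAAR1. Reagent: EC80 β-phenethylamine stimulus. Schedule: seeding 17-24 h prior, 75-min 37 °C, 30-min RT dye loading. Signal: Fluo-8 intracellular calcium dye fluorescence, real-time kinetic reads. Read-out: % inhibition from peak post-agonist over basal fluorescence ratio. Benchmarks: vehicle wells and EC80 agonist wells. Replicates: n of 1.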
M1 ag: activates human CHRM1 receptor. activation, % at 3 µM. P11229. CHO-K1 hM1, Fluo-8 calcium fluorescence, agonist mode; 0% DMSO, 100% acetylcholine EC100. AID 588814. 360,000 tested, 0.33% active;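 active means activation above the run's mean compound activation plus 3 SD, cut at about 16% in these data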;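 further: peak over basal fluorescence ratio within a 140 s kinetic read after compound addition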
TAAR1 agonist: human TAAR1 agonism. Q96RJ0. CHO RD-HGA16 TAAR1, Fluo-8 calcium fluorescence; vehicle wells 0%, saturating PEA agonist 100%. activation, % at 3 µM. 360,000 tested, 0.99% active. AID 624467;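 active means activation above the mean activation of all test compounds in the run plus 3 SD, cut at about 38% in these data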
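Test system: RD-HGA16 (CHO) cells co-expressing Gα16 and hTAAR1 | Doses: Single dose, 3 µM | Schedule: 17-24 h seeding, 75 min 37 °C dye, 30 min RT | Evaluation: % activation from peak over basal fluorescence ratio, DMSO-to-PEA scaled | Technique: Kinetic Fluo-8 calcium fluorescence | Benchmarks: Low control DMSO, high control PEA (EC100)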
M1 PAM: human CHRM1 positive allosteric modulation; AID 588819; CHO-K1 hM1, Fluo-8 calcium fluorescence, ACh EC20; 0% = ACh EC20, 100% = maximal ACh; 360,000 tested, 0.088% active; activation, % at 3 µM; P11229; in the data active means activation above about 19%, passing the limit was not always enough
M1 antag: human CHRM1 antagonism | P11229 | CHO-K1 hM1, Fluo-8 calcium fluorescence, ACh EC80 antagonist | inhibition, % at 3 µM | 360,000 tested, 1.3% active | AID 588852;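 active means percent inhibition above its own plate's cutoff, namely the mean of that plate's compound wells plus 3 SD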;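 further: peak over basal fluorescence ratio during 140 s after agonist addition; 0% = ACh EC80 plus DMSO and 100% = DMSO alone without agonist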
nonsel antag count: nonselective antagonist in TAAR1 antagonist counter-screen; shares compounds with TAAR1 antagonist; counterscreen cell line, calcium fluorescence, antagonist mode; inhibition, % at 3 µM; 2,400 tested, 77% active; in the data active means inhibition above about 22%;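 further: CHO-Ga16 host cells stimulated with ATP at an EC80 level; 0% = agonist EC80 plus vehicle and 100% = vehicle without agonist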
TAAR1 antag conf: confirmation of human TAAR1 antagonists; TAAR1-expressing cells, fluorescence antagonist read-out; shares compounds with TAAR1 antagonist; AID 651785; inhibition, % at 3 µM; 2,400 tested, 40% active; in the data active means inhibition above about 49%;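 further: CHO-Ga16 host cells challenged with agonist PEA near its EC80; 0% = agonist at EC80 plus vehicle and 100% = vehicle with no agonist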
Ga16 nonsel ag: nonselective Ga16 agonist in TAAR1 antagonist counter-screen. shares compounds with TAAR1 antagonist. Ga16-expressing cells, calcium fluorescence, agonist counterscreen. activation, % at 3 µM. 2,400 tested, 18% active; in the data active means activation above about 12%;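 further: 0% = vehicle wells and 100% = saturating stimulus response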
TAAR1 ag count: counter-screen for human TAAR1 antagonists: TAAR1 agonists | shares compounds with TAAR1 antagonist | hTAAR1 cell line, fluorescence activation, agonist mode | activation, % at 3 µM | 2,400 tested, 2% active | AID 651955; in the data active means activation above about 37%;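 further: CHO cells stably expressing TAAR1 with calcium dye readout; 0% = DMSO vehicle and 100% = full agonist response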
An asterisk follows results filed as active; · = not tested or not shown.

SMILES | HTR2A ag | TAAR1 antagonist | M1 ag | TAAR1 agonist | M1 PAM | M1 antag | nonsel antag count | TAAR1 antag conf | Ga16 nonsel ag | TAAR1 ag count
COc1ccc(Nc2nc(-c3cccs3)nc3ccccc23)cc1S(=O)(=O)N1CCOCC1 | 5 | 71* | -1 | 15 | -7 | 24 | 30* | 49* | 10 | 7
O=C(c1ccco1)N(CCCN1CCOCC1)c1nc(-c2ccc(F)cc2)cs1 | -2 | 57* | -9 | 8 | -9 | 3 | 20 | 39 | 5 | 6
O=C(Nc1cccc(/C=C/c2nc3ccccc3c(=O)[nH]2)c1)c1ccccc1Cl | -3 | 68* | -3 | 10 | 2 | -14 | 30* | 48 | 12* | 5
N#Cc1cc2c(nc1S(=O)(=O)Cc1ccccc1)CCCC2 | 1 | -12 | -3 | 1 | 5 | -5 | · | · | · | ·
COC(=O)c1ccc(CSc2ncnc3ccccc23)o1 | 1 | 0 | -5 | 0 | 0 | 2 | · | · | · | ·
COc1cc2cc(C)c(SCC(=O)N3CCN(C(=O)c4ccco4)CC3)nc2cc1OC | 6 | -17 | -6 | 6 | 4 | -11 | · | · | · | ·
O=C(Cc1ccc(F)cc1)Nc1nc(-c2ccc(F)c(F)c2)cs1 | -1 | 74* | -7 | 10 | -18 | 11 | 34* | 45 | 7 | 4
N#Cc1ccsc1NC(=O)c1cnccn1 | 3 | -2 | -2 | 3 | 6 | -6 | · | · | · | ·
COc1ccc2[nH]c(=O)c(CN(c3ccccc3OC)S(=O)(=O)c3ccccc3)cc2c1 | -7 | 74* | -1 | 10 | -4 | 15 | 33* | 49* | 9 | 9
Cc1csc2nc(CSc3nc4ccccc4o3)c(Br)n12 | -2 | 61* | -5 | 20 | -5 | 7 | 15 | 19 | 5 | 9
CCc1ccc(C(C(=O)NCc2ccc(OC)cc2)N(CCOC)C(=O)Cc2cccs2)cc1 (configuration not stated) | -1 | 73* | 1 | 19 | -6 | -8 | 29* | 53* | 9 | 8
O=C(O)CCCNC(=O)Cc1ccccc1 | -1 | 5 | 0 | 1 | 6 | -9 | · | · | · | ·
COc1ccc(NC(=O)CC2C(=O)N(C)C(=S)N2CCc2ccc(F)cc2)cc1 (configuration not stated) | 4 | 58* | -1 | 19 | -2 | 0 | 31* | 50* | 14* | 11
O=c1n(Cc2ccc(Cl)cc2)c2sc3c(c2c2ncnn12)CCCC3 | 6 | 66* | -4 | 7 | 2 | -5 | 20 | 36 | 9 | 16
Cc1cc(-c2nc3cccnc3s2)ccc1NS(=O)(=O)c1cccs1 | -5 | 63* | -3 | 0 | -1 | -2 | 16 | 34 | 3 | 0
COc1ccc([C@H]2CC(=O)C=C(c3cccc(Br)c3)C2)cc1OC | -4 | 64* | -4 | 3 | 1 | 6 | 19 | 45 | 2 | 1
CCCc1cc(C(=O)O)c2ccccc2n1 | -2 | · | -3 | · | -3 | 5 | · | · | · | ·
CCc1ccc(NC(=O)C(=O)NCCOc2ccccc2Cl)cc1 | 6 | -10 | -1 | 2 | 10 | -16 | · | · | · | ·
CCOc1ccc(C(=O)CCC(=O)N2CCN(S(=O)(=O)c3cccc(F)c3)CC2)cc1 | -3 | 70* | -3 | -1 | 12 | -9 | 6 | 5 | 2 | 4
Cc1cc(C)n(S(=O)(=O)c2ccc(F)cc2)n1 | -4 | -6 | -4 | 8 | 5 | -3 | · | · | · | ·
COc1ccc(S(=O)(=O)NC(=O)C2(C)CCN2C(=O)c2cccc(F)c2)cc1 (configuration not stated) | -1 | -7 | -2 | 2 | 2 | -6 | · | · | · | ·
Cc1nn(-c2ccccc2)c(Cl)c1C(=O)N1CCN(c2ncnc3c2cnn3-c2ccccc2)CC1 | 11 | 78* | 2 | 21 | -4 | 16 | 52* | 63* | 13* | 11
O=C(N/N=C/c1cccc2ccccc12)c1cc2ccccc2o1 | -4 | 14 | -1 | 0 | 10 | -9 | · | · | · | ·
O=C(COc1ccccc1)Nc1cccc(-c2nc3cc4ccccc4cc3[nH]2)c1 | -2 | 69* | 3 | 15 | -10 | 21 | 38* | 59* | 8 | 4
CN(C)C(=O)COC(=O)c1ccccc1OCC(=O)Nc1ccc(SC(F)F)cc1 | -4 | 64* | -4 | 17 | -11 | 26 | 32* | 51* | 11 | 8
SMILES | HTR2A ag | TAAR1 antagonist | M1 ag | TAAR1 agonist | M1 PAM | M1 antag | nonsel antag count | TAAR1 antag conf | Ga16 nonsel ag | TAAR1 ag count
Cc1cc(NC(=O)c2cccnc2)ccc1NC(=O)c1cc2ccccc2o1 | -4 | 57* | -3 | 32 | -17 | 12 | 22* | 44 | 10 | 37
Brc1ccc(C2=Nn3c(Cn4nnc5ccccc54)nnc3SC2)cc1 | -5 | -4 | -4 | 1 | 7 | -9 | · | · | · | ·
O=C(NCCCCc1ccccc1)C1CC(c2ccc(C(F)(F)F)cc2)=NO1 (configuration not stated) | -2 | 84* | -1 | 28 | -5 | 13 | 23* | 18 | 3 | 3
OC1(c2cccc(C(F)(F)F)c2)CCN(c2ccc(-c3ccccc3)nn2)CC1 | -4 | 75* | -1 | 10 | -2 | 0 | 19 | 39 | 4 | -1
CCOc1ccc(-c2csc(NC(=O)c3cccc(N4C(=O)CCC4=O)c3)n2)cc1 | -3 | 68* | 5 | 19 | 11 | 6 | 32* | 44 | 12* | 14
Cc1cccc(S(=O)(=O)NCCc2cn3ccccc3n2)c1 | 2 | 3 | -8 | 0 | 1 | 4 | · | · | · | ·
C[C@@]12C(=O)N(Cc3ccc(-c4ccccc4)cc3)CC(=O)N1[C@H](/C=C/c1ccccc1)[C@@H]1C(=O)N(c3ccccc3)C(=O)[C@@H]12 | -4 | 54* | -1 | 10 | 10 | -3 | 30* | 30 | 3 | 4

Assay outcomes (PubChem)
